Bioassay records deposited in PubChem BioAssay by several laboratories.
eIF4H inh – inhibitors of RNA binding by human eIF4H. Q15056. AID 2012. eIF4H fluorescence polarization binding assay. actives 0.94% (n = 290,000). inhibition, % at 35 µM;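 also: calls also rest on retests at 20 µM and on dose response follow-up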
HCV NS3 hel inh – blocks Hepatitis C virus NS3 helicase unwinding; NS3 helicase DNA unwinding, Cy5 molecular beacon fluorescence; inhibition, % at 10.9 µM; actives 0.56% (n = 290,000); AID 1800;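 active = inhibition above the mean of all tested compounds plus 3 SD, set per campaign, cut at about 35% in these data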
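Control set: DMSO versus 110 µM thioflavine S; Material: NS3 helicase fragment of HCV; Measured by: Cy5 fluorescence at 0 and 60 min, beacon hairpin quenching; Read-out basis: percent inhibition from t60/t0 fluorescence ratio; Times: reaction time 60 min, 25 °C; Repeats: single replicate; Compound dosing: single dose, 10.9 µM nominal final, DMSO 0.8% final.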
MLLE-PAM2 inh – inhibitors of microRNA-mediated deadenylation, human PABP1 MLLE binding | GST-MLLE / FITC-PAM2 fluorescence polarization | inhibition, % at 20 µM | actives 0.36% (n = 360,000) | P11940; in the data active = inhibition above about 35%, passing the limit was not always enough
HCV core dimer – HCV core protein dimerization inhibition. TR-FRET GST/Flag-core106 dimerization, 1536-well. inhibition, % at 5 µM. actives 0.33% (n = 300,000). AID 1899;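 active = inhibition above the mean of all tested compounds plus 3 SD, set per screening campaign, cut at about 45% in these data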
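Material: Tagged HCV core106 pair (GST and Flag) | Amount: GST-core106 13.5 nM, Flag-core106 17 nM | Medium: KF-containing HEPES buffer, pH 7.45, DTT, CHAPS, BSA | Reagent: Eu donor and XL665 acceptor anti-tag antibodies | Schedule: 4 h at 22.5 °C | Technique: Time-resolved FRET, ex 340 nm, em 617 and 671 nm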
DNA FID counter-1 – displaces DNA intercalator in HCV helicase counter-screen. DNA fluorescent intercalator displacement, fluorescence. inhibition, % at 7.9 µM. actives 0.17% (n = 290,000); in the data active = inhibition above about 37%;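 also: higher means more ethidium bromide displaced from hairpin DNA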
PABP polyA inh – PABP-poly(A) binding inhibition. P11940. PABP-poly(A) RNA binding, fluorescence polarization. inhibition, % at 35 µM. actives 1% (n = 290,000). AID 2014;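 also: calls also rest on retests at 20 µM and on dose response follow-up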
NS3 hel confirm – HCV NS3 helicase inhibition, confirmation assay. shares compounds with HCV NS3 hel inh. NS3 helicase DNA unwinding, Cy5 molecular beacon fluorescence. inhibition, % at 10.9 µM. actives 31% (n = 1,600). AID 1943;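 active = inhibition above the mean of all tested compounds plus 3 SD, cutoff set per campaign, cut at about 36% in these data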
DNA FID counter-2 – counter-screen for HCV NS3 helicase inhibitors: DNA intercalator displacement; shares compounds with HCV NS3 hel inh; DNA fluorescent intercalator displacement, fluorescence; inhibition, % at 7.9 µM; actives 4% (n = 1,600); in the data active = inhibition above about 37%;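 also: higher means more displacement of ethidium bromide from the DNA hairpin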
FID counter DR – displaces fluorescent intercalator from DNA, HCV helicase counter-screen. 120 tested, under 10 active. IC50, µM. fluorescent intercalator displacement from DNA, fluorescence. shares compounds with HCV NS3 hel inh
A number is an active result; – = inactive; ? = inconclusive; · = no result shown; + = active, no number. Rows were chosen to be rich in hits. Some 2% of all compounds tested hit in one or more screens of this group. Unless noted, no rule for the calls is given here.

SMILES	eIF4H inh	HCV NS3 hel inh	MLLE-PAM2 inh	HCV core dimer	DNA FID counter-1	PABP polyA inh	NS3 hel confirm	DNA FID counter-2	others
CN(C)CCN1CCN(C2CN(Cc3ccc([N+](=O)[O-])cc3)S(=O)(=O)C2)CC1 (stereo unspecified)	·	·	–	·	·	·	·	·
CC(C)(C)C(=O)C[n+]1ccc(C(N)=O)cc1	–	47	–	–	–	–	–	–
COc1cc2oc(=O)cc(CN3CCCCC3)c2cc1Cl	·	·	–	·	·	·	·	·
Cc1ccc(C)c(/C=C/C(=O)c2ccccc(=O)c2O)c1	–	38.5	–	–	–	–	77.1	–	FID counter DR=–
Cc1cc(OCc2nn[nH]n2)c2c(C)c(Cc3ccccc3)c(=O)oc2c1	–	69	–	–	–	–	62	–
COCCn1c(SCc2cc(=O)n3ccsc3n2)nnc1-c1ccncc1	–	–	–	–	–	–	·	·
COc1ccc(/C=N/NC2=NCCCCC2)c(OC)c1	+	–	–	–	–	68	·	·
Cc1ccc(S(=O)(=O)N2C[C@H]3C(=O)C[C@@H]4C(=O)N(c5ccccc5)C(=O)[C@@H]4[C@@H]3C[C@H]2c2cccs2)cc1	·	·	–	·	·	·	·	·
CCCCCOc1ccc(N2C(=O)CC(N(O)c3ccccc3)C2=O)cc1 (stereo unspecified)	–	45.2	–	–	–	–	–	–
Fc1ccc(C2Nc3cccc4cccc(c34)N2)cc1	53	45	–	–	–	40	–	–
COc1ccc2nc(NC(=O)CSC3=NCCS3)sc2c1	–	–	–	–	–	–	·	·
COC(=O)c1cc(N/C(N)=N/c2nc(C)cc(C)n2)cc(C(=O)OC)c1	·	·	–	·	·	·	·	·
Cn1ccnc1Sc1ccc(/C=N/NC(=O)c2ccccc2[N+](=O)[O-])cc1[N+](=O)[O-]	–	–	–	–	–	–	·	·
Cc1cc(NS(=O)(=O)c2ccc(NC(=O)/C=C/c3c(F)cccc3Cl)cc2)nc(C)n1	–	36.4	–	–	–	–	–	–
O=C(COC(=O)c1c(F)cccc1F)NC(=O)NCc1ccccc1	·	·	–	·	·	·	·	·
O=C(Nc1cc(C(F)(F)F)ccc1N1CCOCC1)C1Cc2ccccc2CN1C(=O)c1ccco1 (stereo unspecified)	–	57.4	–	–	–	–	–	–
Cc1nc(SCC(=O)Nn2c(-c3ccccc3)nc3ccccc3c2=O)n[nH]1	–	47	–	–	–	–	–	–
Cc1ccc(-c2cc(C(=O)N/N=C/c3ccccc3O)n[nH]2)o1	–	–	–	–	–	–	·	·
Cn1c(COc2ccccc2O)[n+](C)c2ccccc21	–	–	–	–	–	–	·	·
Cc1ccccc1-c1cc2nc(NCc3ccc4occc4c3)n(C)c(=O)c2s1	·	·	–	·	·	·	·	·
CCOc1ccc(CC(=O)N2CCN=C2SC)cc1	–	–	–	–	–	58	·	·
O=C1CC(=O)c2c1cccc2[N+](=O)[O-]	65.1	36.7	·	·	–	53.2	90.3	–
O=C(/C=C/c1ccc([N+](=O)[O-])cc1)c1ccccc(=O)c1O	·	·	–	·	·	·	·	·
O=C(COc1ccc2c3c(c(=O)oc2c1)CCCC3)N1C[C@H]2C[C@@H](C1)c1cccc(=O)n1C2	–	46.2	–	–	–	–	–	–
CCOc1cc(/C=C2/C(=O)NN(c3cccc(Cl)c3)C2=O)ccc1O	–	36.7	–	–	–	–	63.7	–
SMILES	eIF4H inh	HCV NS3 hel inh	MLLE-PAM2 inh	HCV core dimer	DNA FID counter-1	PABP polyA inh	NS3 hel confirm	DNA FID counter-2	others
N#Cc1c(SCC(=O)Nc2ccc(C(F)(F)F)cc2)sc2c(O)cc(=O)[nH]c12	–	–	–	–	–	–	·	·
Cc1nc2ccccn2c1C(=O)N/N=C/c1ccc2c(c1)OCO2	–	40	–	–	–	–	–	–
CC1(C(=O)NS(=O)(=O)C2CC2)CCCN(C(=O)c2cccc(Cl)c2)C1 (stereo unspecified)	·	·	–	·	·	·	·	·
O=C(CSc1nc2ccccc2c2c1CCCC2)N1CCOCC1	–	–	–	–	–	–	·	·
Cc1ccc(Cl)cc1-c1cc(C(=O)N2CCN(c3ccncc3)CC2)[nH]n1	·	·	–	·	·	·	·	·
O=C(N/N=C/c1ccc[nH]1)c1cc2ccccc2cc1O	76.1	40.6	–	–	–	–	–	–
NC(=O)c1ccc(SCC(=O)OCC(=O)N2CCN(C(=O)c3ccco3)CC2)c([N+](=O)[O-])c1	·	·	–	–	·	·	·	·
CCOC(=O)c1sc(=S)n(CC)c1N	–	–	–	–	–	–	·	·
S=C(Nc1ccc(Br)cc1Cl)Nn1cnnc1	–	–	37	–	–	–	·	·
Cc1ccc2nc(-c3cccc(S(=O)(=O)N(C)C)c3)cn2c1	–	–	–	–	–	–	·	·
O=C(Nc1cccc2ccccc12)c1ccc([N+](=O)[O-])cc1	–	41	–	–	–	–	–	–
Cc1ccc(-c2ccc(/C=N\NC(=O)c3cc4c(ccc5ccccc54)o3)o2)cc1[N+](=O)[O-]	–	–	–	–	–	–	·	·
C/C(=N\NC(=O)c1cc(O)ccc1O)c1cccc(NC(=O)c2ccc(Cl)cc2)c1	90.0	40.2	–	–	–	87.0	–	–
CCN(CC)c1ccc(C2Nc3cccc4cccc(c34)N2)cc1	–	–	–	–	–	–	·	·
CCc1nnc(NS(=O)(=O)c2ccc(NC(=S)NC(=O)c3ccc(Br)cc3)cc2)s1	–	57.8	–	–	–	–	48.9	–
O=C(O)c1ccc(-n2cccc2/C=C2/NC(=O)N(c3cccc(Cl)c3)C2=O)cc1	–	41.2	–	·	–	–	69.5	–	FID counter DR=–
NC(=S)N/N=C/c1ccc2cccc(OCc3ccccc3)c2n1	–	38.7	–	–	–	–	–	–
Cc1ccc(S(=O)(=O)N2[C@@H](c3cccc(Cl)c3)C(C(=O)O)=CC[C@H]2c2ccc3c(c2)OCO3)cc1	·	·	–	–	·	·	·	·
O=C(O)c1cc(/C=C/C(=O)c2cc(F)ccc2O)c2c(c1)COCO2	–	49	–	–	–	–	52	–
CCN(CC)C(=O)C1=C(C)N(Cc2ccc(OC)cc2)C(=O)C(CC(=O)NC2CCCCC2)C1 (stereo unspecified)	·	·	–	·	·	·	·	·
O=C(Cc1csc(N2CCOCC2)n1)N/N=C/c1ccc(O)c(O)c1O	–	–	–	·	–	5.3	·	·
C=CCOc1ccc(Br)cc1/C=C1\NC(=S)N(C(C)=O)C1=O	–	40	–	–	–	–	–	–
CC(CC(=O)Nc1ccc(F)cc1)S(=O)(=O)c1ccc2c(c1)NC(=O)CO2 (stereo unspecified)	–	–	–	–	–	–	·	·
